# Source: PubChem
# Compounds with a hit are over-represented: about 1.6% of the library has one in this group of screens.
# Lipid droplet: hepatic lipid droplet formation modulation; inhibition, % at 6.5 µM; AML12 mouse hepatocytes, oleate lipid droplets, BODIPY imaging; 240,000 tested, 0.4% active;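 active = lipid droplet intensity inhibited by at least 50%, with more than 500 cells counted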
#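 System: AML12 hepatocytes (mouse). Probe or stimulus: oleic acid at 100 µM to induce lipid droplet formation. Times: overnight treatment with compound plus oleate. Detection: Image-based BODIPY and DAPI two-channel analysis. Evaluation: percent inhibition of filter-corrected integrated lipid droplet intensity per well.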
# TLR9-MyD88 block: blocks human TLR9 binding to MyD88; inhibition, % at 4.98 µM; Q9NR96+Q99836; 340,000 tested, 0.21% active; CHO BLA complementation TLR9-MyD88, CCF4 FRET ratio;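 active = inhibition above the mean over all tested compounds plus 3 SD, cut at about 21% in these data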;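 note: 0% = DMSO only wells and 100% = clavulanate BLA inhibitor control wells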
# NOD2 RIPK2 PPI: blocks binding of human NOD2 to RIPK2; CHO BLA complementation NOD2-RIPK2, CCF4 ratio; inhibition, % at 4.98 µM; 360,000 tested, 0.38% active; in the data active = inhibition above about 21%;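 note: 0% = vehicle only and 100% = reference blocker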
# TLR4-MyD88 BLA: inhibitors of human TLR4-MyD88 binding; O00206+Q99836; HeLa CL3-4 TLR4/MyD88 BLA complementation, FRET ratio; inhibition, % at 8.4 µM; 200,000 tested, 0.18% active; in the data active = inhibition above about 25%;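 note: 0% = vehicle and 100% = reference inhibitor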
# Target sequence (O00206 whole entry, looked up): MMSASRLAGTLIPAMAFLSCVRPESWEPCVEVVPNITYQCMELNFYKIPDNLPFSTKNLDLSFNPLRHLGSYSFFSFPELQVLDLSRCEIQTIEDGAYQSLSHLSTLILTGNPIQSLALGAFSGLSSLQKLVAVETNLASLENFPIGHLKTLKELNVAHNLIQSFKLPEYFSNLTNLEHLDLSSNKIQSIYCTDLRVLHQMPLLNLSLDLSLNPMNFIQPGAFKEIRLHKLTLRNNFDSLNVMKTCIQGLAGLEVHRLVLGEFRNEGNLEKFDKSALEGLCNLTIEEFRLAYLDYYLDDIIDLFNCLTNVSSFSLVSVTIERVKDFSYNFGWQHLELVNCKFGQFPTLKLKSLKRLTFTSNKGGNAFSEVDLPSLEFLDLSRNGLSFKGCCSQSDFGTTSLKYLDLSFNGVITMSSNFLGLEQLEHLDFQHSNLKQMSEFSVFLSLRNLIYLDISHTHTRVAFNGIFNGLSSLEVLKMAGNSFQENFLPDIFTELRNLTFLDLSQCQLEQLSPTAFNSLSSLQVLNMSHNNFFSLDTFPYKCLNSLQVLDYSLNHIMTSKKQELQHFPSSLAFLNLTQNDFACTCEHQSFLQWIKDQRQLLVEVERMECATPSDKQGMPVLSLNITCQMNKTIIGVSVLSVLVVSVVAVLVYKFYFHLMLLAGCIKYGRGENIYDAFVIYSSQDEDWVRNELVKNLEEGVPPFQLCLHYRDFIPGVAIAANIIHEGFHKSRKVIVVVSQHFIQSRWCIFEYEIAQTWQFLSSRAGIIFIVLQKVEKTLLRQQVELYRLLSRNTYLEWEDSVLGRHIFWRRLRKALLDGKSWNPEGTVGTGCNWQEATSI
# Target sequence (Q99836 whole entry, looked up): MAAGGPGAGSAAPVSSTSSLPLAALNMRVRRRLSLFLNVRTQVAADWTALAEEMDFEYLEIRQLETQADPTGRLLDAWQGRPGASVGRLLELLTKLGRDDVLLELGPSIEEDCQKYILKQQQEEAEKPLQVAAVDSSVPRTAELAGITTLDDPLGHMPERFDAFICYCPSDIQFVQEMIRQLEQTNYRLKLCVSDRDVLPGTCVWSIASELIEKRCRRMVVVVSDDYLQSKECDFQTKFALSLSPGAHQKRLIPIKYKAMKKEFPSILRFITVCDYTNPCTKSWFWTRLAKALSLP
# SR-BI DiI inh: mouse SR-BI HDL lipid transfer inhibition. ldlA[mSR-BI] CHO cells, DiI-HDL uptake fluorescence, 3 h. inhibition, % at 12.5 µM. 320,000 tested, 0.96% active;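 active = mean replicate inhibition of at least 70% and a set share of replicates each scoring 70 or more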;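 note: 0% = median of neutral control wells and 100% = median of positive control wells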
# SR-BI uptake up: activators of SR-BI mediated HDL lipid uptake. CHO ldlA[mSR-BI] cells, DiI-HDL uptake fluorescence, 3 h; 100 = double the neutral-control signal. activation, % at 12.5 µM. 320,000 tested, 0.096% active;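 active = mean replicate activation of at least 60% and every replicate at or above 60%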;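 note: 0% = median plate neutral-control signal and 100% = twice that signal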
#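 System: LDL receptor-deficient CHO ldlA cells overexpressing murine SR-BI | Timing: 3 h uptake period with compound, 37 °C | Medium: HEPES-buffered (25 mM, pH 7.4) F12 plus 0.5% BSA | Dosing: Single-point compound dose | Signal: Bottom-read fluorescence, 550/595 nm | Read-out: Retained DiI signal reflecting DiI-HDL uptake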
# TLR9-MyD88 conf: confirmation of human TLR9-MyD88 binding inhibitors; shares compounds with TLR9-MyD88 block; 680 tested, 51% active; AID 540250; inhibition, % at 4.98 µM; CHO TLR9/MyD88 BLA complementation, CCF4 FRET ratio;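 active = mean inhibition across three repeats above about 21% taken from the earlier screen, limit read from the data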;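 note: blue over green emission ratio reports constitutive TLR9 MyD88 association via BLA complementation; 0% = DMSO vehicle wells and 100% = clavulanate BLA inhibitor wells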
# BLA counter-1: counter-screen for TLR9-MyD88 inhibitors: non-selective beta-lactamase inhibitors; inhibition, % at 4.98 µM; CHO-BLA cells, CCF4 FRET ratio, BLA reporter; shares compounds with TLR9-MyD88 block; 680 tested, 7% active;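 active = mean inhibition above a 50% cutoff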;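 note: counterscreen of TLR9-MyD88 hits on CMV-driven BLA in CHO-K1 cells; 0% = DMSO alone and 100% = clavulanate blocking BLA; higher means less blue over green ratio so more BLA blockade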
# TLR9 CHO tox: counter-screen for TLR9-MyD88 inhibitors: cytotoxicity in CHO cells. inhibition, % at 4.98 µM. 680 tested, 39% active. shares compounds with TLR9-MyD88 block. luminescence; in the data active = inhibition above about 11%
# NOD2-RIPK2 conf: NOD2-RIPK2 interaction inhibition confirmed. 1,200 tested, 70% active. CHO cells, NOD2-RIPK2 BLA complementation, CCF4 FRET. inhibition, % at 4.98 µM. shares compounds with NOD2 RIPK2 PPI;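 active = mean inhibition across replicates above a set limit taken from the earlier primary screen, cut at about 21% in these data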;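 note: 0% = DMSO-only wells and the high end = clavulanate BLA-blocked wells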
# BLA counter-2: counter-screen for NOD2-RIPK2 interaction inhibitors: BLA reporter; shares compounds with NOD2 RIPK2 PPI; inhibition, % at 4.98 µM; AID 624371; CHO BLA reporter, CCF4 FRET ratio, counterscreen; 1,200 tested, 57% active;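 active = mean inhibition above the low-control mean inhibition plus three low-control SD, cut at about 11% in these data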;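 note: 0% = DMSO only wells and 100% = clavulanate high control wells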
# Starred values were filed as active, the others as inactive; / = not tested or not shown.
SMILES,Lipid droplet,TLR9-MyD88 block,NOD2 RIPK2 PPI,TLR4-MyD88 BLA,SR-BI DiI inh,SR-BI uptake up,TLR9-MyD88 conf,BLA counter-1,TLR9 CHO tox,NOD2-RIPK2 conf,BLA counter-2
Cc1ccc(N=N/C(=C\O)C(=O)c2ccc(Cl)cc2)cc1,5.0,21.1*,-10.0,-11.9,43.5,-43.5,6.1,3.6,11.5*,/,/
CCN1/C(=C/c2ccc3ccccc3[n+]2CCCS(=O)(=O)[O-])C=Cc2cc(C)ccc21,/,1.0,4.7,/,4.3,-4.3,/,/,/,/,/
O=C(c1cc(-c2ccccc2Cl)nc2ccccc12)N1CCN(c2ccccc2O)CC1,/,-15.5,-3.7,/,12.8,-12.8,/,/,/,/,/
Cc1ccc(C)c(-n2sc3ccc(F)cc3c2=O)c1,/,31.2*,26.0*,/,-7.2,7.2,7.3,1.8,42.6*,33.0*,15.3*
O=C(NC1CCCCC1)c1cccc2c1C(=O)c1ccc(N3CCC(Cc4ccccc4)CC3)cc1S2(=O)=O,/,80.5*,20.9,/,10.7,-10.7,37.4*,41.1,1.3,/,/
C/C(=N/Nc1ccc([N+](=O)[O-])cc1)c1ccc(C)cc1C,14.9,21.5*,20.9,17.9,47.9,-47.9,19.5,16.2,0.0,/,/
NC(=O)C1CCN(c2nc(-c3ccccc3C(F)(F)F)cs2)CC1,/,-8.8,11.4,/,-19.8,19.8,/,/,/,/,/
COc1ccc(OCC(=O)Nc2ccc(NC(=O)c3cccs3)cc2)cc1,-12.4,-8.4,-3.0,/,/,/,/,/,/,/,/
O=C(CSc1nc(-c2ccccc2)c(-c2ccccc2)[nH]1)NCCN1C(=O)CSC1=O,/,-9.4,0.0,3.7,11.6,-11.6,/,/,/,/,/
O=C(O)C[C@H]1c2cc(C(F)(F)F)ccc2S(=O)(=O)N1C1CCN(Cc2ccccc2)CC1,/,-6.9,-2.6,/,-23.7,23.7,/,/,/,/,/
COc1cc2[nH]c(=O)n(C3CCCCC3)c(=O)c2cc1OC,20.5,1.8,0.4,6.5,12.9,-12.9,/,/,/,/,/
CN(C)c1ccc(/C=C/c2ccc3ccccc3n2)cc1,18.8,27.7*,45.8*,/,4.0,-4.0,38.4*,52.9*,53.1*,58.4*,71.2*
NNC(=O)c1oc2nc(-c3ccc(Cl)cc3)cc(-c3ccccc3)c2c1N,19.5,24.4*,25.9*,/,106.1*,-106.1,45.5*,41.4,1.0,62.2*,67.1*
COc1ccc(SCCN2CC[C@@H](C(C)(C)C)CCC2=O)cc1,/,8.3,9.1,/,-14.0,14.0,/,/,/,/,/
CC(Cc1ccsc1)NC(=O)CCc1nnc(COc2ccccc2)o1 (stereo unspecified),-14.8,-3.8,-2.2,-0.1,7.9,-7.9,/,/,/,/,/
Cc1ccc(-c2cc(NC(=O)c3ccccc3)on2)cc1,0.4,23.8*,-5.8,/,-3.2,3.2,1.7,-0.3,-1.7,/,/
Cc1ccc(-n2nc3c(=O)n(CC(=O)NCc4ccccc4)nc(C)c3c2C)cc1,7.6,1.4,-9.7,/,-6.8,6.8,/,/,/,/,/
N#Cc1ccc(-c2ccco2)nc1SCC(=O)c1ccc(Cl)cc1,24.0,28.2*,14.9,29.6*,23.9,-23.9,25.3*,25.2,8.2,/,/
O=C(Nc1nc2c(s1)CN(Cc1ccccc1)CC2)c1cccc(S(=O)(=O)N2CCc3ccccc32)c1,/,28.3*,8.1,19.2,36.3,-36.3,5.4,6.2,-1.6,/,/
S=C(NCCc1ccc(Cl)cc1)NC1CC1,-1.1,-0.4,-0.2,-20.9,-7.8,7.8,/,/,/,/,/
NC(=S)N=Nc1c(O)n(Cc2ccccc2)c2ccccc12,-4.3,2.5,-7.8,-15.0,5.9,-5.9,/,/,/,/,/
COc1cc(OC)c(OC)cc1CNCCNC(=O)c1nonc1N,/,-10.5,6.8,7.4,0.5,-0.5,/,/,/,/,/
Clc1ccc2nc(N3CCNCC3)nc(-c3ccccc3)c2c1,/,23.8*,36.9*,19.2,-19.9,19.9,15.7,28.9,-0.9,38.0*,52.2*
COc1ccc(S(=O)(=O)N2CCNC(=O)C2)cc1Br,-3.9,22.1*,6.0,14.1,0.0,0.0,-3.5,-0.2,1.8,/,/
CCN(C[C@H]1N[C@@](CC)(C(=O)OC)[C@H]2C(=O)N(Cc3ccccc3)C(=O)[C@@H]12)C(=O)c1ccc(C(C)(C)C)cc1,/,45.3*,7.5,/,58.1,-58.1,-7.1,-2.0,52.0*,/,/
SMILES,Lipid droplet,TLR9-MyD88 block,NOD2 RIPK2 PPI,TLR4-MyD88 BLA,SR-BI DiI inh,SR-BI uptake up,TLR9-MyD88 conf,BLA counter-1,TLR9 CHO tox,NOD2-RIPK2 conf,BLA counter-2
CCOC(=O)C1=C(C)Nc2sc(C(=O)c3ccc(OC)cc3)c(N)c2C1c1ccc(C(=O)OC)cc1 (stereo unspecified),5.4,44.4*,39.3*,10.1,-21.3,21.3,-1.1,8.8,6.9,5.4,20.0*
Cc1ccc(/C=C2\Oc3c(ccc(O)c3CN3CCN(CCO)CC3)C2=O)cc1,8.4,21.9*,27.5*,17.3,5.9,-5.9,10.2,7.9,-1.2,24.1*,28.5*
O=C(/C=C/c1cccc(Cl)c1)c1ccc([N+](=O)[O-])o1,/,25.8*,52.1*,/,30.2,-30.2,21.4*,4.0,95.6*,87.8*,19.4*
COc1cc(/C=C/c2ccc3c(Br)cc(Br)c(O)c3n2)ccc1O,2.2,25.6*,34.3*,/,43.5,-43.5,27.7*,28.8,49.0*,44.6*,55.0*
Cc1nn(C)c(C)c1/C=N/NC(=O)CCn1nc(C)c([N+](=O)[O-])c1C,2.2,27.6*,-0.6,-4.1,-19.3,19.3,-1.8,0.5,-0.7,/,/
O=C(Cc1ccsc1)NNC(=O)c1cccc(Cl)c1,1.2,2.7,-12.9,/,-5.5,5.5,/,/,/,/,/
Cc1ccc(/C=N/NC(=O)Cc2ccc(Cl)cc2)s1,-11.3,-8.3,-4.6,/,3.2,-3.2,/,/,/,/,/
O=C(C#Cc1ccccc1)c1ccco1,3.9,29.8*,78.0*,/,-8.1,8.1,47.6*,13.4,96.6*,83.1*,18.2*
